Screens: PubChem, several laboratories
HePTP inh – inhibitors of human HePTP phosphatase, primary screen, biochemical, absorbance, leukemia target. hit rate 0.64% among 110,000. inhibition, % at 20 µM. recombinant HePTP phosphatase activity, OD absorbance. Tyrosine-protein phosphatase non-receptor type 7 (Homo sapiens), P35236; in the data active = inhibition above about 50%;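 also: plate controls were vehicle for no effect and reference inhibitor for full effect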
PLAP act – PLAP enzyme activators, biochemical, luminescence, HTS; Alkaline phosphatase, placental type (Homo sapiens), P05187; purified PLAP enzyme, luminescent substrate read-out; active compounds read high; activation fold at 20 µM; hit rate 1.2% among 96,000; in the data active = activation fold above about 2
Target sequence (P05187 whole entry, looked up): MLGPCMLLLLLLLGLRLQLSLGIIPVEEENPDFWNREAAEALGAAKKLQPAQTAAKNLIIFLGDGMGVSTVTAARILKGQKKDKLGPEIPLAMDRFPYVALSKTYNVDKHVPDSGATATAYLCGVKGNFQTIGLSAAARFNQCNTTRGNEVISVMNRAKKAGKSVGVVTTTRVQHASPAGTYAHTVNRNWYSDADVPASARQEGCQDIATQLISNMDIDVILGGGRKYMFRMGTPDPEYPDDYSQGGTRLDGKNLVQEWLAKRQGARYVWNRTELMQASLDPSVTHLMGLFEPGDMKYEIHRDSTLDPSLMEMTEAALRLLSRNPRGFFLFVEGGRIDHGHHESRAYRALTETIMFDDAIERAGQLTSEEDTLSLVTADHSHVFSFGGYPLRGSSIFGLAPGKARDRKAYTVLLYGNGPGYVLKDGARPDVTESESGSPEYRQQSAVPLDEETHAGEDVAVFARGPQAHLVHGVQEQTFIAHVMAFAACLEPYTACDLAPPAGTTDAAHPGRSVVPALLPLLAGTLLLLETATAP
Ecoli WT expand – growth inhibitors of wild-type E. coli, primary screen, strain BW25113, expanded library, OD600 | OD600 absorbance | growth inhibition, % at 100 µM | hit rate 0.15% among 98,000 | AID 710, 2007;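 active = growth inhibition above about 50% at one test dose, limit read from the data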;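 also: growth measured after 20 h incubation at 37 °C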
AP ELISA ortho – alternative complement pathway inhibitors, primary screen, biochemical, ELISA, human serum, orthogonally pooled compounds | inhibition, % at 5 µM | LPS-coated ELISA, C3 deposition; tested in compound mixtures | hit rate 0.08% among 62,000;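 active = inhibition above 30% in each of the two pooled mixtures holding the compound, so the lower value exceeds 30%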;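 also: 0% = serum in Mg-EGTA without compound and 100% = EDTA serum blank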
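Test system: human serum complement alternative pathway, C3 deposition onto LPS / Medium: Mg2+-EGTA GVB++ buffer containing human serum at 1:15 dilution / Probe or stimulus: Plate-bound LPS / Times: 1 h at 37 °C / Signal: ELISA with HRP anti-human C3 antibody, TMB substrate, absorbance 450 nm / Measure: percent inhibition / Repeats: two pool placements per compound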
Ecoli tolC – growth inhibitors of E. coli tolC mutant, primary screen, strain BW25113 ΔtolC::kan, 384-well. OD615. growth inhibition, % at 10 µM (by protocol). hit rate 2.2% among 65,000;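 active = growth inhibition at or above a cutoff equal to the mean over every tested compound plus 3 SD, cut at about 60% in these data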;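 also: growth measured after 20 h incubation at 37 °C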
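Material: E. coli BW25113 ΔtolC::kan, tolC deletion mutant strain. Measure: percent growth inhibition. Schedule: 37 °C, 20 h exposure. Doses: single-point testing at 10 µM. Signal: A615 absorbance measurement. Buffer or medium: kanamycin-containing LB broth (50 µg/mL).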
Starred values were filed as active, the others as inactive; nt = not tested or not shown. Compounds with a hit are over-represented: about 2.3% of the library has one in this group of screens.

SMILES	HePTP inh	PLAP act	Ecoli WT expand	AP ELISA ortho	Ecoli tolC
Cc1cc(NC(=O)c2ccccc2)sc1C	1.7	1	54.0*	10.4	97.8*
O=C(CSc1nnc(-c2csc3c2CCCC3)o1)Nc1ccccc1	6.4	2*	3.0	8.4	43.4
COc1ccccc1NC(=O)N(CCN(C)C)Cc1cc2cc(C)ccc2[nH]c1=O	5.4	2*	-7.0	-6.2	-3.1
O=C(NCc1ccc2c(c1)OCO2)C1CCN(Cc2cnn(-c3ccccc3)c2-n2cccc2)CC1	-1.5	2.5*	-1.0	7.1	2.3
CSc1ccc(/C=C/C(=O)c2cccc(N)c2)cc1	4.8	nt	nt	nt	nt
Cc1ccc(NC(=S)NNC(=O)c2ccco2)cc1	nt	1.8	-5.0	nt	nt
Cc1ccc(-n2c(-c3ccc(Br)cc3)c[n+]3c2CCc2ccc4cccnc4c2-3)cc1	nt	0.9	78.0*	nt	nt
CCOC(=O)c1ccc(NC(=O)CCc2nc(-c3ccccc3)no2)cc1	-7.3	0.8	2.0	9.8	52.6
Nc1nonc1C(=O)NCCNC(=O)c1ccccc1Cl	4.8	nt	nt	nt	nt
CC(C)c1cc(=O)oc2c3c4c(cc12)CCCN4CCC3	6.0	2*	1.0	8.3	22.8
CCOc1ccc(C(=O)Nc2ccc(OC(F)(F)F)cc2)cc1	103.0*	nt	nt	nt	nt
Cc1ccc(C(=O)O/N=C(/c2nonc2N)N2CCOCC2)cc1	3.2	nt	nt	nt	nt
COc1ccc(CCN2C(=O)c3[nH]nc(-c4ccccc4O)c3C2c2cccc(O)c2)cc1OC (centres undefined)	1.4	2.9*	11.0	7.3	50.0
COc1cc(C2c3c(n[nH]c3C)C(=O)N2c2ccc(C)cc2)ccc1O (centres undefined)	7.9	2.2*	5.0	-2.9	4.9
CCN(CC)c1ccc(C(=O)Nc2cccc(F)c2)cc1	4.7	0.8	-4.0	1.9	61.8*
O=C(Nc1nnc(-c2ccc3c(c2)OCCO3)o1)c1ccc(Cc2ccccc2)cc1	1.4	1.1	-1.0	21.4	100.0*
CCC1(C)CC(CC(=O)O)(c2ccccc2OC)CCO1 (centres undefined)	4.8	1.1	4.0	-1.4	-9.4
Cc1ccc2cc(CN(Cc3ccc(F)cc3)Cc3nnnn3C3CCCC3)c(=O)[nH]c2c1	3.7	1.6	-12.0	13.2	66.0*
Clc1ccc(CN2CCN(c3ncnc4scc(-c5cccs5)c34)CC2)cc1	nt	1.8	-12.0	nt	nt
CCCCn1c(CN2CCN(c3ccccc3)CC2)nc2c1c(=O)n(C)c(=O)n2C	7.2	1.5	-3.0	-8.6	4.8
O=c1c2ccccc2sn1-c1ccc(S(=O)(=O)N2CCCC2)cc1	7.8	1.1	-3.0	3.9	-4.6
C1=C(c2ccccc2)CCN(c2ncnc3nc[nH]c23)C1	4.5	2*	-2.0	8.8	9.8
CCOP(=O)(OCC)/C(=C(\NC(=O)c1ccccc1)C(=O)Nc1ccccc1C(F)(F)F)c1ccccc1	7.3	nt	nt	nt	nt
CS(=O)(=O)c1ccc2nc(NC(=O)c3cccc(Br)c3)sc2c1	3.7	nt	nt	nt	nt
CCOc1cc(/C=C2\SC(=S)NC2=O)ccc1OS(=O)(=O)c1ccc([N+](=O)[O-])cc1	-13.8	nt	nt	nt	nt
SMILES	HePTP inh	PLAP act	Ecoli WT expand	AP ELISA ortho	Ecoli tolC
O=C(CCC1CCCC1)c1c(O)c2ccccc2oc1=O	5.4	0.9	14.0	5.5	97.2*
CC(C)C(=O)Nc1ccc(Oc2ccc(C(=O)O)c(C(=O)O)c2)cc1	-4.4	nt	nt	nt	nt
CN(/C=C/C=C1\CC/C(=C\C=C\N(C)c2ccccc2)C1=O)c1ccccc1	97.6*	nt	nt	nt	nt
Cc1ccc(OCCCN2CCOCC2)c(C(C)(C)C)c1	-2.7	nt	nt	nt	nt
Cc1nn(Cc2ccccc2Cl)c(C)c1NC(=O)c1noc2c1CCCCC2	-2.3	1.3	-6.0	-1.5	65.3*
CCc1c(C)nc2cc(-c3ccc(OC)c(OC)c3)nn2c1NCC1CC1	nt	2*	-12.0	nt	nt
O=C(NC(=S)Nc1cc(Cl)ccc1Cl)c1ccc(Cl)cc1	6.2	nt	nt	nt	nt
O=C(CC(C(=O)O)N1CCOCC1)c1ccccc1 (centres undefined)	102.7*	nt	nt	nt	nt
Nc1nnnn1CC(=O)N/N=C/c1ccc(Cl)cc1	4.4	nt	nt	nt	nt
O=C(Nc1cccc2ccccc12)c1ccc(Br)o1	9.4	0.8	-2.0	7.7	14.9
COc1ccc(C)cc1NC(=O)C(=O)NNC(=O)c1ccco1	nt	2.5*	1.0	nt	nt
COc1ccc2c(c1)C(C)CC(C)(C)N2C(=O)CSc1ncn[nH]1 (centres undefined)	2.5	2.4*	-5.0	12.2	0.3
Oc1[nH]c2ccccc2c1C1=NCCCC1	11.0	1	4.0	7.6	-7.7
O=C1C(=Cc2ccc(Sc3ccccc3)o2)C(=O)c2ccccc21	15.9	nt	nt	nt	nt
O=S(=O)(Nc1ccc2c(c1)OCCO2)c1ccc2oc3ccccc3c2c1	-1.3	1.3	-7.0	-6.7	97.5*
COC(=O)c1ccccc1NC(=O)COc1ccc(C)cc1	-15.6	nt	nt	nt	nt
COc1ccc(C(=O)Nc2ccc(N3CCCCC3)cc2)cc1[N+](=O)[O-]	7.6	nt	nt	nt	nt
Clc1ccc(-c2nc3ccc(N=Cc4ccco4)cc3[nH]2)c(Cl)c1	3.1	nt	nt	nt	nt
Oc1ccc(-c2[nH]ncc2-c2cccc3cccnc23)c(O)c1	6.5	1.9	13.0	12.2	-4.3
CCN(CC)c1ccc(/C=C(\NC(=O)c2ccccc2Cl)C(=O)NN)cc1	-8.0	nt	nt	nt	nt
O=c1c2ccccc2sn1-c1ccccc1	nt	1	100.0*	nt	nt
Cc1cccc(NC(=O)c2cc(NC(=O)C3CCCCC3C(=O)O)ccc2N2CCCCC2)c1 (centres undefined)	0.3	nt	-1.0	-6.7	76.5*
CC(=O)NC1=NC(=O)/C(=C\c2ccc(C)o2)S1	2.7	nt	nt	nt	nt
O=C1c2[nH]nc(-c3ccccc3O)c2C(c2ccc(F)cc2)N1CC1CCCO1 (centres undefined)	-2.3	1.8	0.0	-1.4	58.6
CCOC(=O)c1ccc(N2NC(=O)/C(=C/c3ccc(-c4ccc(Cl)c(C(=O)O)c4)o3)C2=O)cc1	50.6*	nt	nt	nt	nt
SMILES	HePTP inh	PLAP act	Ecoli WT expand	AP ELISA ortho	Ecoli tolC
N#Cc1c(NC(=O)CSc2nnc(-c3ccccc3)o2)sc2c1CCCC2	nt	0.9	-2.0	nt	nt
COc1ccc(OC)c(C2/C(=C(/O)c3ccc(C)cc3)C(=O)C(=O)N2Cc2ccco2)c1 (centres undefined)	-0.3	nt	nt	nt	8.9
CC(=O)c1ccc(-n2nnnc2SCC(=O)Nc2cccc(NC(=O)c3ccco3)c2)cc1	nt	0.9	-7.0	nt	nt
COC(=O)C1=C(N)Oc2cc(C)n(Cc3ccco3)c(=O)c2C1c1cccc(Cl)c1 (centres undefined)	-4.7	1	-17.0	-8.5	67.5*
c1csc(Cc2nn3c(-c4n[nH]c5c4CCC5)nnc3s2)c1	9.1	2.1*	9.0	14.6	30.2
Cc1ccc(Nc2nc(CSc3nnc(-c4cccs4)o3)cs2)cc1	9.1	0.7	-7.0	8.9	43.1
CCCOc1ccc(C(=O)NNC(=S)NC(=O)CC)cc1	nt	1.2	68.0*	nt	nt
CC(=O)Nc1cccc(N(C)S(C)(=O)=O)c1	-6.2	1	0.0	5.2	-11.6
O=c1c2cc3ccccc3n2cnn1Cc1ccccc1F	15.9	nt	5.0	15.2	75.4*
CCc1ccc(S(=O)(=O)NCc2csc(-c3ccccc3)n2)s1	-0.9	0.6	-12.0	1.3	46.1
CCOC(=O)c1ccc(CSc2nnc(C)n2N)o1	nt	0.9	8.0	nt	nt
COc1cc(C2NC(C(=O)O)CS2)ccc1OCc1ccccc1C#N (centres undefined)	5.7	2.1*	8.0	11.6	-12.4
